Most compounds without a hit are left out; they make up all but 3.5% or so of the library.
RGS4 block = inhibitors of human RGS4; P49798; HEK293 M3R/RGS4 inducible, Fluo-4 calcium flux; active compounds read high; triggered by carbachol at its EC20; B-score at 10 µM; 310,000 compounds, 0.45% hits; AID 463165;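 active = B-score, a plate-corrected calcium signal, over three deviations above library mean, with baseline fluorescence within five deviations of library mean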;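 note: RGS4 expression induced by doxycycline in cells with stable M3 receptor; B-score is computed from the integrated fluorescence ratio over baseline after carbachol; higher B-score means a larger calcium signal and so more RGS4 inhibition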
Target sequence (P49798 whole entry, looked up): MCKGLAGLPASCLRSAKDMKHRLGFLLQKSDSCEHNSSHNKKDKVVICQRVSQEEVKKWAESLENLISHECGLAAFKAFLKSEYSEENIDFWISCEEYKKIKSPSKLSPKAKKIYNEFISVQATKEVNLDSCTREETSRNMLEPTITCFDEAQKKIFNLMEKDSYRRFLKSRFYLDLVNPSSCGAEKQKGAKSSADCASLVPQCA
MrgX1 PAM = allosterically activates human MrgX1 receptor signaling; Q96LB2; 310,000 compounds, 0.63% hits; MrgX1-HEK293, Fluo-4 calcium flux, FDSS; active compounds read high; AID 588675; B-score at 10 µM;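 active = plate-corrected calcium response at least 3 library SD above typical, normal starting fluorescence, not activating the receptor alone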;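 note: compound read alongside a low EC10 to EC30 dose of BAM8-22 agonist; peak minus trough fluorescence over baseline measured at the second addition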
Target sequence (Q96LB2 whole entry, looked up): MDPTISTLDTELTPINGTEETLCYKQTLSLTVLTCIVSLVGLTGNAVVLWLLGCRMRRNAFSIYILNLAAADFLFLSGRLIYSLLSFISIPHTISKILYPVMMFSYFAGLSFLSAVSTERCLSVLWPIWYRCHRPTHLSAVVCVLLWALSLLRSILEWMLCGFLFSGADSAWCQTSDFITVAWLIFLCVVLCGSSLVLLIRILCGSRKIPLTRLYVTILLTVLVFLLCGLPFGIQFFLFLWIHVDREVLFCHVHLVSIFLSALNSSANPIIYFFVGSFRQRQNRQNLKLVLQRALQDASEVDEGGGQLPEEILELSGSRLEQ
RGS4 act = potentiators or activators of RGS4 | B-score at 10 µM | 310,000 compounds, 0.92% hits | HEK293 M3R/inducible RGS4, carbachol calcium flux Fluo4; active compounds read low;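 active = B-score of the integrated calcium signal more than 4 SD below the library mean, with starting fluorescence not abnormally high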;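 note: negative B-score means reduced calcium response which marks RGS4 activation or potentiation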
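Also added: carbachol at ECmax as muscarinic agonist stimulus; Assay system: HEK293 cells with stable M3R and inducible RGS4; Timing: overnight RGS4 induction, 30 min dye load 37 °C, 20 min compound RT; Measured by: Fluo4-AM (2 µM) calcium-flux fluorescence, kinetic read.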
MrgX1 antagonist = blocks BAM8-22 activation of human MrgX1 receptor; Q96LB2; MRGX1-HEK293 calcium flux, Fluo-4, BAM8-22 antagonism; active compounds read low; B-score at 10 µM; 310,000 compounds, 1.3% hits; AID 588676;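 active = calcium-response B-score plate-corrected more than 3 library SD below zero, starting fluorescence within 5 deviations, no agonist response on first addition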;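 note: peak minus trough fluorescence over baseline after final BAM8-22 challenge near maximal dose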
MrgX1 ag = agonists of human MrgX1 receptor; B-score at 10 µM; AID 588627; Q96LB2; 310,000 compounds, 0.44% hits; MrgX1-HEK293 cells, Fluo-4 calcium fluorescence, agonist mode; active compounds read high;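 active = calcium response B-score plate-corrected fluorescence ratio at least 3 library SD, with starting fluorescence B-score inside 5 SD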
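Test system: Stable human MrgX1 HEK293 cell line | Schedule: Overnight plating before 1 h dye loading | Read-out basis: Baseline-normalised fluorescence change ratio, B-scored | Detection: Kinetic calcium dye fluorescence, Fluo-4 NW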
RGS4 activ val = RGS4 activation, validation assay; HEK293 M3R/RGS4 inducible, carbachol calcium flux Fluo4; shares compounds with RGS4 act; 1,100 compounds, 89% hits; inhibition, % at 10 µM;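 active = inhibition above 3 SD of the buffer control wells, cut at about 41% in these data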;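 note: signal is the integrated peak-minus-minimum Fluo4 fluorescence over baseline ratio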
RGS4 act ctr = activity in cells without induced RGS4 expression; shares compounds with RGS4 act; HEK293 M3R non-induced RGS4, Fluo4 calcium flux; after carbachol challenge at its EC90; inhibition, % at 10 µM; 1,100 compounds, 82% hits; AID 602283;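 active = inhibition exceeding 3 SD of buffer-only control wells, cut at about 26% in these data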;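 note: percent drop in integrated peak-minus-baseline over baseline Fluo4 ratio after carbachol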
RGS4 inh valid = RGS4 inhibitor validation; HEK293 M3R/RGS4, carbachol calcium Fluo-4 fluorescence; carbachol added at its EC20; 0 = buffer wells, 100 = carbachol control; AID 492999; 1,700 compounds, 65% hits; calcium response, % at 10 µM; shares compounds with RGS4 block;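 active = duplicate-averaged calcium response above the buffer-only control mean plus 5 SD of those controls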;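 note: integrated fluorescence ratio F max minus min over baseline F0; higher response in RGS4-induced cells means RGS4 inhibition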
M3R Ca ctr = non-induced cell nonspecific activity of RGS4 inhibitors; shares compounds with RGS4 block; HEK293 M3R non-induced, carbachol calcium Fluo-4; submaximal (EC20) carbachol stimulus; buffer wells 0%, carbachol control wells 100%; activity (percent), % at 10 µM; 1,900 compounds, 20% hits; AID 493000; call rule not given here;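 note: RGS4 induction absent so cells express M3R without RGS4; higher means more calcium signal and flags a non-specific hit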
RGS4 inh ctr2 = signal in non-induced cells without carbachol, RGS4 inhibitor counter-screen. shares compounds with RGS4 block. HEK293 M3R/RGS4 non-induced, Fluo-4 calcium, no carbachol; normalised: buffer wells 0%, carbachol wells 100%. calcium response (agonist-mode artifact), % at 10 µM. 1,900 compounds, 22% hits. AID 493001;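 active = duplicate-averaged calcium rise in uninduced cells above buffer wells' mean plus 5 SD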
MrgX1 ant reconf = confirmation of human MrgX1 receptor antagonists | 2,300 compounds, 19% hits | shares compounds with MrgX1 antagonist | remaining BAM8-22 calcium response % of control (active compounds read low), % at 10 µM | MrgX1-HEK293, BAM8-22 calcium flux, Fluo-4; active compounds read low;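 active = remaining agonist calcium response no higher than 100% minus 3 SD of agonist-only control wells, with starting fluorescence near control levels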;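 note: agonist BAM8-22 given at a near maximal EC90 to ECmax level; peak minus minimum fluorescence divided by baseline after agonist addition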
HEK293 Ca flux = MrgX1 antagonist counter-screen hit in parental HEK293 cells; 4,000 compounds, 2% hits; Fluo-4 calcium fluorescence, FDSS; shares compounds with MrgX1 antagonist; fluorescence ratio F(max-min)/F0 at 10 µM;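 active = duplicate-averaged calcium fluorescence ratio at least three times the standard deviation of buffer wells, a nonspecific response in parental cells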
HEK293 Ca counter = MrgX1 allosteric activator counter-screen hit in parental HEK293 cells | shares compounds with MrgX1 antagonist | parental HEK293 calcium flux, Fluo-4 fluorescence ratio; active compounds read high | fluorescence ratio F(max-min)/F0 at 10 µM | 4,000 compounds, 0.4% hits | AID 624114;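 active = calcium fluorescence ratio, averaged over duplicates, at least 3 SD of the buffer-well ratio, meaning a nonspecific response in receptor-free cells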;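 note: untransfected parental HEK293 lacking MrgX1 used as counterscreen for MrgX1 allosteric activators; fluorescence change taken during the second addition on a kinetic imager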
HEK293 Ca cntr2 = counter-screen for MrgX1 activators: effect in parental HEK293 cells; shares compounds with MrgX1 antagonist; Fluo-4 calcium fluorescence (FDSS); active compounds read high; fluorescence ratio F(max-min)/F0 at 10 µM; 4,000 compounds, 8.7% hits; AID 624115;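 active = calcium fluorescence ratio at least three times the spread of buffer wells, meaning a non-specific response in parental cells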
Each line names hits and unclear results; the compound was inactive in the other large screens (follow-up assays come after a bar, where shown).

O=C(NCc1ccccc1)c1nc2c(nnn2Cc2cccc(Cl)c2)c(=O)[nH]1	RGS4 block 4.9 | RGS4 inh valid 22% | M3R Ca ctr inactive | RGS4 inh ctr2 inactive
C=C(C)COc1ccc(-c2nc(N)ncc2-c2ccc(Cl)cc2)c(O)c1	none
COC(=O)c1sc(-c2ccc(C(C)(C)C)cc2)cc1NC(=O)CSCC(=O)O	RGS4 act -7.71, MrgX1 antagonist -5.31 | RGS4 activ val 75.0 | RGS4 act ctr 83.8 | MrgX1 ant reconf inactive | HEK293 Ca flux inactive | HEK293 Ca counter inactive | HEK293 Ca cntr2 inactive
Cc1nnc(Sc2cc(NCCO)c([N+](=O)[O-])c3nonc23)s1	none (no result: MrgX1 PAM, MrgX1 antagonist, MrgX1 ag) | RGS4 inh valid inactive | M3R Ca ctr inactive | RGS4 inh ctr2 inactive
Cc1ccc(C)c(N2CCN(S(=O)(=O)c3ccc4c(c3)C(C)(C)C(=O)N4C)CC2)c1	none
OC(CC#CCN1CCOCC1)(c1ccccc1)c1ccccc1	none
Clc1ccc(-c2ccc(C=Nc3ccc(N4CCOCC4)cc3)o2)c(Cl)c1	RGS4 block 5.41 | RGS4 inh valid inactive | M3R Ca ctr inactive | RGS4 inh ctr2 16.5%
COc1ccccc1/C=C/C=N/n1c(-c2cc(-c3ccccc3)n[nH]2)n[nH]c1=S	RGS4 block 7.71 | RGS4 inh valid 45.0% | M3R Ca ctr 36.0% | RGS4 inh ctr2 inactive
O=C(NC1CCCCCC1)c1ccc(Br)o1	none
Cc1cccc2c1NC(=O)C2(c1ccc(O)cc1)c1ccc(O)cc1	RGS4 block 8.57 | RGS4 inh valid 10.0% | M3R Ca ctr inactive | RGS4 inh ctr2 inactive
CCCCn1c(SCC(=O)NCc2ccco2)nc2ccc(N3CCOCC3)cc2c1=O	RGS4 block 5.01 | RGS4 inh valid inactive | M3R Ca ctr inactive | RGS4 inh ctr2 inactive
Cc1cccc(NCC(=O)N/N=C\c2cccc(Oc3ccccc3)c2)c1	none | M3R Ca ctr inactive | RGS4 inh ctr2 inactive
CC1(C)c2[nH]c3ccccc3c2C[C@H]2C(=O)N(Cc3ccc(F)cc3)C(=O)N21	none
Cc1nnc(N/N=C/c2cc([N+](=O)[O-])c(N3CCC(C)CC3)cc2N2CCC(C)CC2)n1N	RGS4 block 4.93 | RGS4 inh valid 9.5% | M3R Ca ctr 36.0% | RGS4 inh ctr2 inactive
COc1cccc(N2CCN(c3ncnc4c3[nH]c3ccccc34)CC2C)c1 (stereo unspecified)	RGS4 act -9.04, MrgX1 antagonist -14.6 | RGS4 activ val 94.0 | RGS4 act ctr 82.8 | MrgX1 ant reconf 4.6% | HEK293 Ca flux inactive | HEK293 Ca counter inactive | HEK293 Ca cntr2 inactive
N#Cc1c(NC(=O)C2CC=CCC2C(=O)O)sc2c1CCCCCC2 (stereo unspecified)	RGS4 block 5.03 | RGS4 inh valid 19.5% | M3R Ca ctr inactive | RGS4 inh ctr2 inactive
Cc1ccc(O)c(C(=O)c2cnc3c(c2)COc2ccccc2-3)c1	RGS4 act -9.29, MrgX1 antagonist -10.1 | RGS4 activ val 85.5 | RGS4 act ctr 88.3 | MrgX1 ant reconf inactive | HEK293 Ca flux inactive | HEK293 Ca counter inactive | HEK293 Ca cntr2 inactive
O=C(CN1C(=O)c2cccc([N+](=O)[O-])c2C1=O)NCc1ccccc1	none
O=C(Nc1ccc2c(c1)OCCO2)c1cccnc1Oc1ccc(Cl)cc1	none | RGS4 inh valid inactive | M3R Ca ctr inactive | RGS4 inh ctr2 inactive
Cc1cc(N(CCO)CCO)ccc1C(c1ccc(N(CCO)CCO)cc1C)c1ccccc1Cl	RGS4 block 5.99 | RGS4 inh valid 16.5% | M3R Ca ctr inactive | RGS4 inh ctr2 25.0%
O=C(O)CSc1nnc(-c2ccc(Cl)cc2Cl)n1-c1ccc(Cl)cc1	none
O=C1C(=O)N(C2CCCC2)C(=O)N1Cc1c(F)cccc1Cl	none
O=C(COC(=O)c1cc(-c2cccc(Br)c2)nc2ccccc12)NCC1CCCO1 (stereo unspecified)	none
O=C(Cn1ccc(C(F)(F)F)n1)N=Nc1c(O)[nH]c2ccc(Br)cc12	RGS4 block 4.7 | RGS4 inh valid 32% | M3R Ca ctr inactive | RGS4 inh ctr2 inactive
Cc1c(C(=O)Oc2cccc3cccnc23)cccc1[N+](=O)[O-]	RGS4 block 10.2 | RGS4 inh valid 56.5% | M3R Ca ctr inactive | RGS4 inh ctr2 inactive
O=C(O)CCc1ccc(-c2ccc(Br)cc2)o1	none | M3R Ca ctr inactive | RGS4 inh ctr2 inactive
CNc1nc(N)c([N+](=O)[O-])c(Nc2cccc(Cl)c2)n1	RGS4 block 15 | RGS4 inh valid 10% | M3R Ca ctr 34% | RGS4 inh ctr2 10%
Nc1ccc(CCNc2ncnc3c2ncn3[C@@H]2O[C@H](CO)[C@@H](O)[C@H]2O)cc1	none | M3R Ca ctr inactive | RGS4 inh ctr2 inactive
CC(C)CO/C(=N/S(=O)(=O)c1ccccc1)c1ccccc1	none
CCc1nc(SCC(=O)N2CCCC2)c2c(=O)n(C)c(=O)n(C)c2n1	none
COc1cc(C2(c3ccc(O)c(OC)c3)C(=O)N(C)c3ccc(C)cc32)ccc1O	none | M3R Ca ctr inactive | RGS4 inh ctr2 inactive
CCOC(=O)c1c(-c2ccc(C)o2)csc1NC(=O)CSc1nnc(C)s1	none | RGS4 inh valid inactive | M3R Ca ctr inactive | RGS4 inh ctr2 inactive

From PubChem
